Like-named read-outs stand apart in the source and are kept apart here.
Tests used:
[1] = biological target: T1, RyR1 (Fundulus heteroclitus, UniProt A0A3Q2R0L4); experiment: Ca^2+ induced [^3H]Ry binding; format: biochemical; conditions: NBH and SC killifish; 10 nM [^3H]Ry
Procedure, shortened: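 Skeletal muscle microsomes (≥4 fish pooled per population), 100 µg ml−1, with 10 nM [3H]Ry in 250 KCl/15 NaCl/20 HEPES mM buffer (pH 7.1), 25°C, 16 h. Free Ca2+ 0.25–10,000 µM set with CaCl2/EGTA. Nonspecific binding: 1000-fold unlabeled ryanodine plus 200 µM EGTA. GF/B filtration, scintillation counting. Bell-shaped curve fit. 2–4 biological replicates, each run in triplicate or quadruplicate.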

[2] = biological target: T1, RyR1; format: binding; conditions: two-site model, estimate ± SE
[3] = biological target: T1, RyR1; experiment: PCB 95 induced [^3H]Ry binding; format: biochemical; conditions: for maximum response achieved, [^3H]Ry binding: 8 nM [^3H]Ry, 50 µM CaCl2; for EC50: read-out: half-maximal effect concentration (EC50)
Procedure, shortened: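 Pooled skeletal muscle microsomes, 40 µg ml−1, were incubated with 8 nM [3H]Ry and 50 µM CaCl2 in RyR buffer (pH 7.1) at 25°C for 16 h. Test compound 0.01–20 µM in 0.5% DMSO; solvent control was 0.5% DMSO. After filtration and scintillation counting, specific binding was taken as a percent of the DMSO control and fitted by sigmoidal dose-response. 2–4 biological replicates, each in triplicate or quadruplicate.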

T1 sequence (A0A3Q2R0L4 1-4852): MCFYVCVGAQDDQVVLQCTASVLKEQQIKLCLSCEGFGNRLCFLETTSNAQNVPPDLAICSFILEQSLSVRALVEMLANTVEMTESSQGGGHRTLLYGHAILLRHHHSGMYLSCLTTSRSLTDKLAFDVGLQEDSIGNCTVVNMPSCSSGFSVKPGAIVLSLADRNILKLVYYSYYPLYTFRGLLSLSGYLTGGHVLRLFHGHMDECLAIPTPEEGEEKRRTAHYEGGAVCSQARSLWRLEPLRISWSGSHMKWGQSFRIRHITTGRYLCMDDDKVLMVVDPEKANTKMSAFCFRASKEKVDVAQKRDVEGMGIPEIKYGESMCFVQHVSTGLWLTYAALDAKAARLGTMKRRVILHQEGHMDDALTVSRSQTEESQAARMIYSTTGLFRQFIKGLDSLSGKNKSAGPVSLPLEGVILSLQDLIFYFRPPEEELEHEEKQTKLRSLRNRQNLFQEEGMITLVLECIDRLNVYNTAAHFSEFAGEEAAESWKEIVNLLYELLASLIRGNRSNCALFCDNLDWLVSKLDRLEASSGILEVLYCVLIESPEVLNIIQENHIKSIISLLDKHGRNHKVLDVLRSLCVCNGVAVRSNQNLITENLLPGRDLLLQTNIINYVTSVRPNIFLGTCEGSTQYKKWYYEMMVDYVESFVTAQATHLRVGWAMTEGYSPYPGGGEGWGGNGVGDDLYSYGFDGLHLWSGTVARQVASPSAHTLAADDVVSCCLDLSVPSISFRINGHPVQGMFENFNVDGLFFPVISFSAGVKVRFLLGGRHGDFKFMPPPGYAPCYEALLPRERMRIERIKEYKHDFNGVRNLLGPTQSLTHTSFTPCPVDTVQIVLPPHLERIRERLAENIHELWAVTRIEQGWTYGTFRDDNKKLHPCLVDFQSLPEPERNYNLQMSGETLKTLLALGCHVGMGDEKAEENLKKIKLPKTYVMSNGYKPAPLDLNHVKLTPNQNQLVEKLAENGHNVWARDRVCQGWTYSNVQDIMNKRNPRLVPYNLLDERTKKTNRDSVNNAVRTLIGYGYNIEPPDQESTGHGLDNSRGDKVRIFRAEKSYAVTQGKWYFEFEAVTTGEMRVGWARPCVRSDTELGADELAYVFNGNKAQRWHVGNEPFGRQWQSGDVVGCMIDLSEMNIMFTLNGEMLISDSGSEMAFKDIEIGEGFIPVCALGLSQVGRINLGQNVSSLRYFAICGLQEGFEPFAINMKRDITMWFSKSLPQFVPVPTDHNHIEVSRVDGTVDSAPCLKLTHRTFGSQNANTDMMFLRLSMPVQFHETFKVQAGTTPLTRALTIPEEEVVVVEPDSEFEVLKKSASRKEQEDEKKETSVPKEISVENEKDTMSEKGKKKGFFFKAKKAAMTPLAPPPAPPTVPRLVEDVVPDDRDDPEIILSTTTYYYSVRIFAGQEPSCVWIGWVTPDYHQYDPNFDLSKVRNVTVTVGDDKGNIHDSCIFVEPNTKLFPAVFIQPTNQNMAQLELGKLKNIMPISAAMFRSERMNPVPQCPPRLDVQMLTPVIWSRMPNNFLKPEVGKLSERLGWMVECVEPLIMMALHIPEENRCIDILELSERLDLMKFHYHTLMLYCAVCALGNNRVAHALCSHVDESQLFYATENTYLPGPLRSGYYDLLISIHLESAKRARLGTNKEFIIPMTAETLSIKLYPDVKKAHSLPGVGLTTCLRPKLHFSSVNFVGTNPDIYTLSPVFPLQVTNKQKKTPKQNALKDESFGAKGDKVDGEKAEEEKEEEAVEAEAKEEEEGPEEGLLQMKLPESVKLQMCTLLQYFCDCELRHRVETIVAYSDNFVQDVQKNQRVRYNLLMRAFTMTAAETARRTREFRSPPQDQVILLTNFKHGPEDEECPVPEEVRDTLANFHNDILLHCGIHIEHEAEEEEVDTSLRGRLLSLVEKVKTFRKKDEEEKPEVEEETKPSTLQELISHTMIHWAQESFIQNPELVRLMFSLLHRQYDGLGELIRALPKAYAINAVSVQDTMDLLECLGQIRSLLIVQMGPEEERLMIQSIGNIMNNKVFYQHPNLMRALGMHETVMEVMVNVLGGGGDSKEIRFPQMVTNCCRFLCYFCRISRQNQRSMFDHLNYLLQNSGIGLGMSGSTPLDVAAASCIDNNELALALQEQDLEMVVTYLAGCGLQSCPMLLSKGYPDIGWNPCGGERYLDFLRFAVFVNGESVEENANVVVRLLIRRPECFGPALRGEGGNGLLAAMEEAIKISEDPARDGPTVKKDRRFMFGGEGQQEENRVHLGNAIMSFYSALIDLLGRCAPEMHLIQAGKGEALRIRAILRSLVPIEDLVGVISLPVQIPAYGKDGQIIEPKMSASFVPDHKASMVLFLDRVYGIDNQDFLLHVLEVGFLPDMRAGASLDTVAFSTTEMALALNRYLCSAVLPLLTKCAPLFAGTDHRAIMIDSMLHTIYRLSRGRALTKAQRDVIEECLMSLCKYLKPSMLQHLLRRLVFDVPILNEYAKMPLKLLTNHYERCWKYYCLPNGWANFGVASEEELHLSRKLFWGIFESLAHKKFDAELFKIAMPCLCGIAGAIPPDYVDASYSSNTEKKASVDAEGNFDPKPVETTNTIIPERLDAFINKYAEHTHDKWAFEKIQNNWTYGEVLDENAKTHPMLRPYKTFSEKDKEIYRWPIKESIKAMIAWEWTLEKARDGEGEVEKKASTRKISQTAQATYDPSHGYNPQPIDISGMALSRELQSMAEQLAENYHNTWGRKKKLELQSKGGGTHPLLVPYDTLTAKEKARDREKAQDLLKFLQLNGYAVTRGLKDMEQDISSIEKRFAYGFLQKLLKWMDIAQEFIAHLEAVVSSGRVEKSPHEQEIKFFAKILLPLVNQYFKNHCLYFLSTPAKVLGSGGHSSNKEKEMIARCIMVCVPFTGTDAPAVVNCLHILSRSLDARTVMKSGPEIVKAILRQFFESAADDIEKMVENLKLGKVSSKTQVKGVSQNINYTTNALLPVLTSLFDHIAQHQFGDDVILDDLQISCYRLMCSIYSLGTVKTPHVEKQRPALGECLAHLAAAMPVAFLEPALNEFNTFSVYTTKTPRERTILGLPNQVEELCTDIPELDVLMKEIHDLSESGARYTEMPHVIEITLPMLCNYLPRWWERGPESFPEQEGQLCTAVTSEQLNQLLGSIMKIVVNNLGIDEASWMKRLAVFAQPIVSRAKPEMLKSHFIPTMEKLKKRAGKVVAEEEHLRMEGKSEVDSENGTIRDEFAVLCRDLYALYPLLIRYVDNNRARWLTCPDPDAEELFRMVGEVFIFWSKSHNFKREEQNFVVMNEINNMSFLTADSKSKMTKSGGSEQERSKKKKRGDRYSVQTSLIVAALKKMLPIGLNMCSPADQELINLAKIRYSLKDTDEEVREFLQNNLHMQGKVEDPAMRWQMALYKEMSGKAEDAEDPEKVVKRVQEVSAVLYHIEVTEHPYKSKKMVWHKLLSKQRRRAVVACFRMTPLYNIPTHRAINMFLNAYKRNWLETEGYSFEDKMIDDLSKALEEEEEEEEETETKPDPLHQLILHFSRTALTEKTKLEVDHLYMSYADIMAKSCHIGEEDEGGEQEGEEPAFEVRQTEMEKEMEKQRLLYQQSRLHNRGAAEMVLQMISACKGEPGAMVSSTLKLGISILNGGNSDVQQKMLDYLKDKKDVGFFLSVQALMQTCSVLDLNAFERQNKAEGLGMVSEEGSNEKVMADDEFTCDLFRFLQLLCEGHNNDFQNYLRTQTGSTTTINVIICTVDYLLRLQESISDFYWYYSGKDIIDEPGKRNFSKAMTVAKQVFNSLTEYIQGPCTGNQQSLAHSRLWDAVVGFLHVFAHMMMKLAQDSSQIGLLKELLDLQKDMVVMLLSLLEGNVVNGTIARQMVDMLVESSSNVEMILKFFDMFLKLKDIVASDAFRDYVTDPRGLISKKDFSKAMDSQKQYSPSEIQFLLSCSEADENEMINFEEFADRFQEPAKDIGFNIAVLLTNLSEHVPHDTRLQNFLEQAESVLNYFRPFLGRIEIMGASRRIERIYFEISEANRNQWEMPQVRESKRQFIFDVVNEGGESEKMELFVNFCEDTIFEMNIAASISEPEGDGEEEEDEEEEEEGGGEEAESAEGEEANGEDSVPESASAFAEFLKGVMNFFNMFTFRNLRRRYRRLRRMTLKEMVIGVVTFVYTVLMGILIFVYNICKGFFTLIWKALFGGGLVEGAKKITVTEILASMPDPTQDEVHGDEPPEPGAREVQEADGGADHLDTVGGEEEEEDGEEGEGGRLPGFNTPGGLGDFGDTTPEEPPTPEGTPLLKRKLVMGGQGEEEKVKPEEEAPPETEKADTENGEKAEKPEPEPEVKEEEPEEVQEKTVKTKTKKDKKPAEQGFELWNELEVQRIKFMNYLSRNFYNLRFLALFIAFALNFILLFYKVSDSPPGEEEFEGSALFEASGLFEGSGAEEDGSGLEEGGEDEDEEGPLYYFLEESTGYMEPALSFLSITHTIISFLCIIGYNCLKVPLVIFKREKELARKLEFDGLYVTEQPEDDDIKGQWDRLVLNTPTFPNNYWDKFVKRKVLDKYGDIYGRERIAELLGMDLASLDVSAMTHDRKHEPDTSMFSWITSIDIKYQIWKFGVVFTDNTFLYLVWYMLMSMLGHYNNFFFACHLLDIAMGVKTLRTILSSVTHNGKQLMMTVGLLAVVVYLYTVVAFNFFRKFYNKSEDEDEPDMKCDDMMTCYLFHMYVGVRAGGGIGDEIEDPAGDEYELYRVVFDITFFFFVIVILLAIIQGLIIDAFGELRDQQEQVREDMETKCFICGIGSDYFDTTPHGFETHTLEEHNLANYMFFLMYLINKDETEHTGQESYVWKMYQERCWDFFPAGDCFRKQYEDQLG

[Ca+2] [Ca^2+]
Ca^2+ levels leading to receptor activation [1]: below 250 µM | Ca^2+ levels leading to receptor inactivation [1]: above 500 µM

CC(C)[C@@]1(O)[C@@H](OC(=O)c2ccc[nH]2)[C@@]2(O)[C@@]3(C)C[C@]4(O)O[C@@]5([C@H](O)[C@@H](C)CC[C@]35O)[C@@]2(O)[C@@]14C [[^3H]Ry, ryanodine]
High Affinity Bmax ([2]; NBH killifish skeletal muscle): 1.63 ± 0.32 pmol/mg | Low Affinity Bmax ([2]; NBH killifish skeletal muscle): 6.69 ± 0.92 pmol/mg | High Affinity Bmax ([2]; SC killifish skeletal muscle): 1.47 ± 0.31 pmol/mg | Low Affinity Bmax ([2]; SC killifish skeletal muscle, 95% CI 0.81 to 5.05): 2.93 ± 1.07 pmol/mg

Clc1ccc(Cl)c(-c2c(Cl)ccc(Cl)c2Cl)c1 [PCB 95]
EC10 ([3]; NBH killifish skeletal muscle): 9.23 nM | maximum response achieved, [^3H]Ry binding ([3]; NBH killifish skeletal muscle): 301 % of the DMSO control | EC10 ([3]; SC killifish skeletal muscle): 4.11 nM | maximum response achieved, [^3H]Ry binding ([3]; SC killifish skeletal muscle): 248 % of the DMSO control | EC50 ([3]; NBH killifish skeletal muscle, 95% CI 77.7–119.1): 96.2 nM | EC50 ([3]; SC killifish skeletal muscle, 95% CI 36.6–84.6): 55.6 nM

Reference: PMC4300256 (Aquatic toxicology (Amsterdam, Netherlands), 2014)
